# Most compounds without a hit are left out; they make up all but 3.8% or so of the library.
# Hep lipid drop = modulators of hepatic lipid droplet formation; AML12 mouse hepatocytes, oleate lipid droplets, BODIPY imaging; inhibition, % at 6.5 µM; 240,000 compounds, 0.4% hits; AID 1656;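 active = lipid droplet intensity inhibited by at least 50%, with more than 500 cells counted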
#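 Material – AML12 mouse liver cells · Also added – oleate loading, 100 µM · Compound dosing – 6.5 µM single-point dosing · Times – overnight treatment with compound plus oleate · Measured by – fluorescence imaging, 20x objective, two fields per well · Read-out – percent inhibition of filter-corrected integrated lipid droplet intensity per well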
# HSF-1 act = increases HSF-1 driven luciferase reporter signal; activation, % at 9 µM; AID 504408; NIH3T3-HGL HSF-1 luciferase reporter, MG132, 8 h; 100% = twice DMSO control signal; 300,000 compounds, 1.7% hits;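 active = mean replicate activation of at least 50% with a set share of replicates each reaching 50%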
# HSF1 inhib = HSF1 inhibition; NIH3T3-HGL HSE-luciferase, MG132-induced, luminescence 8 h; active compounds read low; activity change, negative = inhibition, % at 7.5 µM (by protocol); 300,000 compounds, 0.77% hits; AID 2098;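 active = more than half of replicate wells show activity change below -50%, luminescence cut by over half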;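 note: luciferase reports HSF-1 transcriptional activity via heat shock element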
# NS3 helicase inh = blocks Hepatitis C virus NS3 helicase unwinding; NS3 helicase DNA unwinding, Cy5 molecular beacon fluorescence; inhibition, % at 10.9 µM; 290,000 compounds, 0.56% hits; AID 1800;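 active = inhibition above the mean of all tested compounds plus 3 SD, set per campaign, cut at about 35% in these data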
#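 Control set: DMSO versus 110 µM thioflavine S; Material: NS3 helicase fragment of HCV; Measured by: Cy5 fluorescence at 0 and 60 min, beacon hairpin quenching; Read-out basis: percent inhibition from t60/t0 fluorescence ratio; Times: reaction time 60 min, 25 °C; Repeats: single replicate; Compound dosing: single dose, 10.9 µM nominal final, DMSO 0.8% final.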
# HSP90 inh = blocks HSP90-mediated luciferase refolding in reticulocyte lysate; Rabbit reticulocyte lysate, luciferase refolding luminescence, 3 h; inhibition, % at 5.6 µM; 290,000 compounds, 0.91% hits;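 active = inhibition above the screen-wide mean plus 3 SD, computed separately per campaign, cut at about 16% in these data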;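 note: inhibitors lower the luminescence because luciferase stays unfolded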
# Numbers stand for hits; - = inactive; ? = inconclusive; . = no result given.
SMILES,Hep lipid drop,HSF-1 act,HSF1 inhib,NS3 helicase inh,HSP90 inh
O=C(NNC(=S)NC(=O)c1ccccc1)c1ccc(O)cc1,.,-,-,-,-
COc1ccc2c(c1)CCc1c(C(=O)NCc3cccnc3)noc1-2,-,-,-,-,-
Cc1nc(-c2ccc(F)cc2)c(CC(=O)Nc2ccc(C)c(S(=O)(=O)N3CCOCC3)c2)s1,-,-,-,-,-
CCCCOc1cccc(C2C(C(=O)c3cccs3)=C(O)C(=O)N2Cc2cccnc2)c1 (stereo not drawn),-,-,-64,-,-
CC(C)Cc1ccc(S(=O)(=O)N2CCN(c3ccccn3)CC2)cc1,-,-,-,-,-
O=C1C2CCCN2c2ccc(S(=O)(=O)N3CCOCC3)cc2N1Cc1ccccc1F (stereo not drawn),.,-,-,-,-
Cc1ccc(C(=O)N2CCSCC2)cc1,-,-,-,-,16.5
Cc1ccccc1S(=O)(=O)Nc1nc2ccccc2nc1Cl,-,-,-,-,-
Cc1c(-c2nc(N)nc(Nc3ccccc3)n2)oc2ccccc12,-,76,-,-,-
CCOC(=O)Cc1cnc(NC(=O)NC(C(=O)OCC)(c2ccccc2)C(F)(F)F)s1 (stereo not drawn),-,113,-,-,-
O=C(NNC(=S)Nc1ccccc1)c1ccc(O)cc1,-,57.3,-,-,-
Cc1cccc(C)c1NC(=O)/C(C#N)=C/c1cccs1,.,-,-,-,-
Cc1nc2c(ncn2-c2ccccc2)c(=O)n1NC(=O)CN1CCOCC1,-,-,-57,-,-
COc1ccc(-c2cc(C(F)(F)F)nc(-n3ccnc3)n2)cc1,-,-,-,-,-
Brc1ccc(OCCOc2cccc3cccnc23)cc1,-,67,-,-,-
NC(CS(=O)O)C(=O)O (stereo not drawn),.,-,-,.,.
COc1ccc(C(=S)Nc2ccc(C)cc2)cc1,.,63,-,-,-
OCc1cn(-c2ccccc2)nc1-c1cc2ccccc2o1,-,63,-,-,-
Cc1ccccc1CC1(CO)CCCN(C(=O)c2ccccc2Cl)C1 (stereo not drawn),-,55,-,-,-
CCOC(=O)c1c(NC(=O)c2cc(C)on2)c2cc([N+](=O)[O-])ccc2n1C,-,-,-,-,-
Cc1cc2sc3ccc(C#CC4(O)CCCCC4)cc3c(=O)c2cc1C,.,-,-90,.,.
Cc1cc(NC(=O)c2ccc([N+](=O)[O-])o2)ccc1NC(=O)c1ccco1,-,72.3,-,-,-
COc1ccc2c(c1)C1=NN(/C(C)=C/C(C)=O)C(c3ccc(F)cc3)C1CC2 (stereo not drawn),-,53,-,-,-
O=C(OCn1ncc(Cl)c(Cl)c1=O)c1ccccc1Cl,.,-,-95,-,-
COc1cccc(CNC(=O)CCNC(=O)c2ccccc2OC)c1,-,-,-,-,-
SMILES,Hep lipid drop,HSF-1 act,HSF1 inhib,NS3 helicase inh,HSP90 inh
CC(C(=O)Nc1ccc(C(=O)O)c(O)c1)N1C(=O)/C(=C\c2ccco2)SC1=S (stereo not drawn),-,-,-,-,-
Cc1noc(C)c1CSCC(=O)Nc1ccc(S(=O)(=O)C(F)F)cc1,.,-,-58,.,.
CN(C)CCNC(=O)CN1C(=O)COc2ccc(C(C)(C)C)cc21,.,-,-67.9,-,-
CCc1ccc(CN(C)C(=O)CCc2nnc(Cc3cccc(C)c3)o2)nc1,-,-,-,-,-
Cc1oc(-c2cccc(Cl)c2)nc1CN1CCCC(C(=O)NC(C)c2ccc3c(c2)OCCO3)C1 (stereo not drawn),.,54,-,-,-
Cc1cc(C)cc(OCC(=O)N/N=C/c2ccco2)c1,-,-,-,-,-
Cc1ncc([N+](=O)[O-])n1CC(=O)NCc1ccccc1,.,-,-,-,-
O=C(c1ccccc1)c1cc2ccccc2o1,.,54,-,-,-
COCCn1c(SCC(=O)NCCc2ccccc2)nnc1-c1ccco1,.,54.9,-,-,-
O=C1/C(=C\c2ccco2)SC(=S)N1c1ccc(O)cc1,-,-,-,-,-
Cc1ccc(CC(=O)c2ccc(Cl)cc2)cc1,-,-,-,-,-
COc1ccc(OC)c(S(=O)(=O)NCC(c2ccco2)S(=O)(=O)c2ccccc2)c1 (stereo not drawn),.,-,-,.,.
COc1cc(NC(=O)CSc2nc(C3CC3)nc3ccccc23)cc(OC)c1,-,?,-,-,-
O=C(Nc1ccccc1N1CCCC1)c1cccc(S(=O)(=O)N2CCOCC2)c1,.,-,-,.,.
CC(=O)N1c2ccc(C)cc2C(c2ccccc2)CC1C (stereo not drawn),-,58,-,-,-
Cc1ccc(C(=O)NCCn2cc(SCC(=O)Nc3nnc(C)s3)c3ccccc32)cc1,.,-,-,-,50.0
COC(=O)c1cc(=O)n(-c2ccc(F)cc2)c(=Nc2ccc(F)cc2)s1,-,56.9,-,-,-
Cc1ccc(C2NNC(=O)C2NC(=O)c2ccccc2)cc1 (stereo not drawn),-,65,-,-,-
COc1cccc(CNC(=O)c2ccc(C)c(NC3=NC4CS(=O)(=O)CC4S3)c2)c1 (stereo not drawn),-,-,-,-,-
Cc1cc(C)c(S(=O)(=O)/N=C2\C=C(NS(=O)(=O)c3ccccc3)C(=O)c3ccccc32)c(C)c1,-,-,-,-,-
O=C(CC1CCCCC1)NCc1nc(-c2ccccc2)no1,-,-,-,-,-
CCn1c(-c2cc(-c3ccccc3)sc2N)n[nH]c1=S,-,64.3,-,-,-
Cc1cc(=O)[nH]c(-n2ncc(C#N)c2N)n1,-,69,-,-,-
NNC(=O)c1nn(-c2ccc(Cl)cc2)cc1O,-,-,-70.2,-,-
O=c1oc2ccc(Br)cc2cc1-c1nc2ccccc2o1,.,-,-,-,-
SMILES,Hep lipid drop,HSF-1 act,HSF1 inhib,NS3 helicase inh,HSP90 inh
FC(F)(F)Oc1ccc(Nc2nc3ccccc3o2)cc1,-,77.7,-,-,-
COc1cc(C(=O)NCCSc2ccc(F)cc2)cc(OC)c1OC,-,66,-,-,-
O=C(NCc1ccccn1)c1ccc2ccccc2n1,-,-,-,-,-
COc1ccc(N(CC(=O)N/N=C/c2cc3ccc(OC)cc3nc2Cl)S(=O)(=O)c2ccccc2)cc1,-,59.3,-,-,-
Cc1ccc(S(=O)(=O)N(C)C)cc1NC(=S)N(C)C1CCN(C)CC1,-,55,-,-,-
Cc1onc(-c2ccccc2)c1NC(=O)N(CCC#N)Cc1ccccc1,-,58.3,-,-,-
COc1ccc(NS(=O)(=O)c2ccc3nc(COc4ccc5ccccc5c4)[nH]c3c2)cc1,-,-,-81,-,-
O=S(=O)(Nc1ncccn1)c1ccc(NC(=S)NCCc2ccccc2)cc1,-,-,-,-,-
CC12CN(C(=S)Nc3ccccc3)CC(C)(CN(C(=S)Nc3ccccc3)C1)C2=O,-,74,-,-,-
CCOc1ccccc1NC(=S)NC(=O)C1CCCCC1,-,-,-,-,-
